Tests used:
[1] = target: T1, GABA-A receptor; alpha-1/beta-3/gamma-2 (Homo sapiens, UniProt P14867+P18507+P28472); assay: Binding affinity at human recombinant gamma-aminobutyric-acid A receptor alpha-1-beta-3-gamma-2 expressed in L(tk) cells by [3H]Ro-151788 displacement.; type: cell-based
T1 sequence (P14867 whole entry): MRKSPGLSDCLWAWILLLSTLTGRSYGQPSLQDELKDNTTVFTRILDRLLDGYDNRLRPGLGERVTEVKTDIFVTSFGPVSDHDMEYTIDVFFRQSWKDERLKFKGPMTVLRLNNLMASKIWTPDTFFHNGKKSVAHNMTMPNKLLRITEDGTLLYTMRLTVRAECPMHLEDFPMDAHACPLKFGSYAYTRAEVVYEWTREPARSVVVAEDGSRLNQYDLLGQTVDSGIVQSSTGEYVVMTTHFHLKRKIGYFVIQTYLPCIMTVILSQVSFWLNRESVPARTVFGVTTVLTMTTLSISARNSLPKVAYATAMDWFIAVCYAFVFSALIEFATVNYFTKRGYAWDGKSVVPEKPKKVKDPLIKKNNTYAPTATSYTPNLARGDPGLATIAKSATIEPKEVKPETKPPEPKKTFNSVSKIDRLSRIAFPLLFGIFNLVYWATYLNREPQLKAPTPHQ
T1 sequence (P18507 whole entry): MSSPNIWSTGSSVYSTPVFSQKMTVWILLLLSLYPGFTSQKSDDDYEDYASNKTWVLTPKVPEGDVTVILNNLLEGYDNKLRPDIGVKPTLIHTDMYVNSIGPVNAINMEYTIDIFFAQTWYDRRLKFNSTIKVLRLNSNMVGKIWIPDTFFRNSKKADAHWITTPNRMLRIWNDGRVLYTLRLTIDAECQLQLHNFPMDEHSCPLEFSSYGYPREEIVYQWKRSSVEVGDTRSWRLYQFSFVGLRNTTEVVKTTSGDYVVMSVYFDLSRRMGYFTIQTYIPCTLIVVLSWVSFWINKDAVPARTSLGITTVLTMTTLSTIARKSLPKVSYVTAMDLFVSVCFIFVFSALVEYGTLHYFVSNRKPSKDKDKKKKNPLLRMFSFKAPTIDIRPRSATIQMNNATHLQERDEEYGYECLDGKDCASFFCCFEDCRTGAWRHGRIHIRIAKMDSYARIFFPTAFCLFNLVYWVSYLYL
T1 sequence (P28472 whole entry): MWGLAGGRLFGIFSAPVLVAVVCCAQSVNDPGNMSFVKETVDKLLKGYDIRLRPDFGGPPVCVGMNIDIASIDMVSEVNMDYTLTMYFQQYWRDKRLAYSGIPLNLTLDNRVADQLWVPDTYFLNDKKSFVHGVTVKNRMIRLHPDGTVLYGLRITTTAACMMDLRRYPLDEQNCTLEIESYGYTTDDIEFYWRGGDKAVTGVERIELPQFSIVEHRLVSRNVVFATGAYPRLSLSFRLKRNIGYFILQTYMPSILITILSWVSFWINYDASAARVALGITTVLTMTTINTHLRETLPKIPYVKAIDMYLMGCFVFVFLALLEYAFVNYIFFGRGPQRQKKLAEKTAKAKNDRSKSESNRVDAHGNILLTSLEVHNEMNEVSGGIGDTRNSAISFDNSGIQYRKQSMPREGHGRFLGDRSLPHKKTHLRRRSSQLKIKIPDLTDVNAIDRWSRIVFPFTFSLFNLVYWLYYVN
How it was run: (§1)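 Human recombinant GABAA receptors (α1 or α3 with β3γ2) stably expressed in L(tk⁻) cells; affinity measured as displacement of [³H]Ro15-1788. Values are mean±SD of 2–10 separate determinations.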

[2] = target: T2, GABA-A receptor; alpha-3/beta-3/gamma-2 (Homo sapiens, UniProt P18507+P28472+P34903); assay: Binding affinity at human recombinant gamma-aminobutyric-acid A receptor alpha-3-beta-3-gamma-2 expressed in L(tk) cells by [3H]Ro-151788 displacement.; type: cell-based; how it was run: as §1
T2 sequence (P18507 whole entry): T1 sequence (P18507 whole entry)
T2 sequence (P28472 whole entry): T1 sequence (P28472 whole entry)
T2 sequence (P34903 whole entry): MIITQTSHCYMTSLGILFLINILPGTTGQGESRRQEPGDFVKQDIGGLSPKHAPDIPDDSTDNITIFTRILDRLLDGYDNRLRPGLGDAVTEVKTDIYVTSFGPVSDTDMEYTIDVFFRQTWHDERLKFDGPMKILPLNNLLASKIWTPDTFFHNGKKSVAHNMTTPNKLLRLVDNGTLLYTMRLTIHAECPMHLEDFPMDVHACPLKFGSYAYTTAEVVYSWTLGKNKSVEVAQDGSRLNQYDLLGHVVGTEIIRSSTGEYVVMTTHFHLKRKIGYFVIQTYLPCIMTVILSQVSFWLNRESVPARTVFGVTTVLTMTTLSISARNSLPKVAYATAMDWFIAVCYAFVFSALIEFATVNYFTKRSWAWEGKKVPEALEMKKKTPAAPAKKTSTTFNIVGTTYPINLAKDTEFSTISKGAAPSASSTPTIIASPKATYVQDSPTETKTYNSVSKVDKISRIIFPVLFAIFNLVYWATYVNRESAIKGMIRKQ

[3] = target: T3, Gamma-aminobutyric acid receptor subunit alpha-3 (Homo sapiens) (UniProt P34903); assay: Efficacy at Gamma-aminobutyric acid A receptor, alpha 3-ion channel relative to chlorodiazepoxide.
T3 sequence (whole entry): T2 sequence (P34903 whole entry)
How it was run: (§2)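 Human recombinant GABAA receptors, α1 or α3 with β3γ2, stably expressed in L(tk⁻) cells. Chloride ion flux modulated by test compound at approximately 1000×Ki, in the presence of GABA at an EC20-equivalent concentration. Efficacy expressed relative to full agonist chlordiazepoxide (=1.0), from at least seven independent experiments; some compounds measured instead by whole-cell patch-clamp current at GABA EC20.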

[4] = target: T4, Gamma-aminobutyric acid receptor subunit alpha-1 (Homo sapiens) (UniProt P14867); assay: Efficacy at gamma-aminobutyric acid A receptor, alpha 1-ion channel relative to chlorodiazepoxide.; how it was run: as §2
T4 sequence (whole entry): T1 sequence (P14867 whole entry)

[5] = target: T1, GABA-A receptor; alpha-1/beta-3/gamma-2; assay: Displacement of [3H]Ro-151788 from human GABA-A receptor alpha-1-beta-3-gamma-2 subunits expressed in L(tk) cells; type: cell-based; how it was run: as §1
[6] = target: Gamma-aminobutyric acid receptor subunit alpha-6 (Homo sapiens, UniProt Q16445); assay: Displacement of [3H]Ro-151788 from human GABA-A receptor alpha6 subunit expressed in L(tk) cells; type: cell-based
[7] = target: Gamma-aminobutyric acid receptor subunit alpha-4 (Homo sapiens, UniProt P48169); assay: Displacement of [3H]Ro-151788 from human GABA-A receptor alpha4 subunit expressed in L(tk) cells; type: cell-based
[8] = target: T5, Gamma-aminobutyric acid receptor subunit alpha-5 (Homo sapiens, UniProt P31644); assay: Displacement of [3H]-Ro-15-1788 from human GABA-A receptor alpha5 subunit expressed in L(tk) cells; type: cell-based
T5 sequence (P31644 whole entry): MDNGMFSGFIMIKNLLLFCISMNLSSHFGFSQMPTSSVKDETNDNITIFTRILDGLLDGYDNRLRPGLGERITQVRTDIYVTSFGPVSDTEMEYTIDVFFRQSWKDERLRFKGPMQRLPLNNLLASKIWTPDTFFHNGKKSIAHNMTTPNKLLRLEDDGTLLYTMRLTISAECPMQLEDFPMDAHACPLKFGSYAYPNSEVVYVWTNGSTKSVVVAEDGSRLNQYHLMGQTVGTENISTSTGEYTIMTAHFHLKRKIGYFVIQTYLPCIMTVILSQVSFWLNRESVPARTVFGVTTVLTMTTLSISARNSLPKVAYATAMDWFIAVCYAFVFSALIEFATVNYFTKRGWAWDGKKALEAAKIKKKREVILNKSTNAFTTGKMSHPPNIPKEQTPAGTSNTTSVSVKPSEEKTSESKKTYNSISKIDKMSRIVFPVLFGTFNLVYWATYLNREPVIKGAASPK

[9] = Oral bioavailability in dog; type: ADME, organism-based, Canis lupus familiaris; conditions: in vivo
[10] = Oral bioavailability in rat; type: ADME, organism-based; conditions: in vivo
[11] = target: T6, Gamma-aminobutyric acid receptor subunit alpha-2 (Homo sapiens, UniProt P47869); assay: Displacement of [3H]Ro-151788 from human GABA-A receptor alpha2 subunit expressed in L(tk) cells; type: cell-based
T6 sequence (P47869 whole entry): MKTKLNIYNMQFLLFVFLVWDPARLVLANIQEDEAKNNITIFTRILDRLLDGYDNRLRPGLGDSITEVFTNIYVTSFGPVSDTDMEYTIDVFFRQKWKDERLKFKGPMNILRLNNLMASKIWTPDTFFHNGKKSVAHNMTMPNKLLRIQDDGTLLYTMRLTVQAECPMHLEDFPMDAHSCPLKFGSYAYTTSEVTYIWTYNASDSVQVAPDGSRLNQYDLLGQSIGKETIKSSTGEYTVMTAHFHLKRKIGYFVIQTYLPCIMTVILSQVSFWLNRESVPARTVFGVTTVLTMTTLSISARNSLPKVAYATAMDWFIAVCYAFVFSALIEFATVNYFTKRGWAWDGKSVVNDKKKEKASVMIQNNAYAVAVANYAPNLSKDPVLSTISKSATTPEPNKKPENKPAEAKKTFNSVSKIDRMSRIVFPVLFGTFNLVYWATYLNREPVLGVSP

Sequence of Gamma-aminobutyric acid receptor subunit alpha-6 (Q16445 whole entry): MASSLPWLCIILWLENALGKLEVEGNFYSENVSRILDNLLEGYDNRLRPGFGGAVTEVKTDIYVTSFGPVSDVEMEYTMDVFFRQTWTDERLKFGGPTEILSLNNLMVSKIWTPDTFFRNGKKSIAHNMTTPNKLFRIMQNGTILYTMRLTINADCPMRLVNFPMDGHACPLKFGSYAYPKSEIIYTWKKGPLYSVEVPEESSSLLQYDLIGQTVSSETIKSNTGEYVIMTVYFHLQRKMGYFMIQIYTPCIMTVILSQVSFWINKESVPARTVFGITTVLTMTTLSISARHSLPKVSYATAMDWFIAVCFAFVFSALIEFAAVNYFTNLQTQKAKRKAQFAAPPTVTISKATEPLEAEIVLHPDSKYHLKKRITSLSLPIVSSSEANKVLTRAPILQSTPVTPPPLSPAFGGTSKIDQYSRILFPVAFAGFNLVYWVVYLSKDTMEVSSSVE
Sequence of Gamma-aminobutyric acid receptor subunit alpha-4 (P48169 whole entry): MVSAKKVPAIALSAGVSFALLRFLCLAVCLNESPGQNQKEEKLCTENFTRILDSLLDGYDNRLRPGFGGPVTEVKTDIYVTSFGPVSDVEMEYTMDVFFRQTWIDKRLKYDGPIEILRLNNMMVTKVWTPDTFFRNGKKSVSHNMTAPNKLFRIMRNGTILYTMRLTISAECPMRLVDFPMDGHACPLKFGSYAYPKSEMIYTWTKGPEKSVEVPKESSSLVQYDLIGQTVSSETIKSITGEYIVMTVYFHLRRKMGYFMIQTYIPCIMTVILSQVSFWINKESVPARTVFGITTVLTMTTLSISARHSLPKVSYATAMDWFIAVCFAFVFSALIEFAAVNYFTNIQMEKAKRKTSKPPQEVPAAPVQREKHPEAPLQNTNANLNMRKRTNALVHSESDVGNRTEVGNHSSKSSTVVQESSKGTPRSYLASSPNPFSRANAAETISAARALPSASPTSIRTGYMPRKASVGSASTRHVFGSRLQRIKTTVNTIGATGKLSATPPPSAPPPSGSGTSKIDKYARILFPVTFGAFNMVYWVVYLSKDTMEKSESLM

For `Cc1csc(-c2cc(-c3ccncn3)c3n(c2=O)CCCc2ccncc2-3)n1`, the Ki [1] was 12.2 nM, the Ki [2] was 8.5 nM and the Efficacy [3] was 0.32. It also gave an Efficacy [4] of 0.03.

In the case of `Cc1csc(-c2cc(-c3ccc4ccccc4c3)c3n(c2=O)CCCc2ccncc2-3)n1`, the Ki [1] is reported as > 33 nM and the Ki [2] is reported as > 33 nM.

`Cc1csc(-c2cc(-c3ccoc3)c3n(c2=O)CCCc2ccncc2-3)n1` gave a Ki [1] of 3.9 nM, a Ki [2] of 4.4 nM and an Efficacy [3] of 0.05. For the same molecule, the Efficacy [4] was 0.04.

Molecule `Cc1csc(-c2cc(-c3ccnnc3)c3n(c2=O)CCCc2ccncc2-3)n1` has a Ki [1] of 8.3 nM, a Ki [2] of 5 nM and an Efficacy [3] of 0.2. For the same molecule, the Efficacy [4] was -0.41.

`Cc1csc(-c2cc(-c3cccn3C)c3n(c2=O)CCCc2ccncc2-3)n1` showed a Ki [1] of 4 nM, a Ki [2] of 3 nM and an Efficacy [3] of 0.46. The Efficacy [4] was 0.

Molecule `Cc1csc(-c2cc(-c3c(C)noc3C)c3n(c2=O)CCCc2ccncc2-3)n1` has a Ki [1] of 4.6 nM, a Ki [2] of 3.1 nM and an Efficacy [3] of 0.41. It also gave an Efficacy [4] of -0.11.

For `Cc1csc(-c2cc(-c3ccn(C)n3)c3n(c2=O)CCCc2ccncc2-3)n1`, the Ki [1] was 10 nM, the Ki [2] was 20 nM and the Efficacy [3] was 0.47. For the same molecule, the Efficacy [4] was 0.29.

In the case of `Cc1csc(-c2cc(-c3ccc(C#N)cc3)c3n(c2=O)CCCc2ccncc2-3)n1`, the Ki [1] is reported as 5.4 nM, the Ki [2] is reported as 3.1 nM and the Efficacy [3] is reported as 0.39. The Efficacy [4] was -0.04.

Work on `Cc1csc(-c2cc(-c3ccccc3F)c3n(c2=O)CCCc2ccncc2-3)n1` yielded a Ki [1] of 5 nM, a Ki [2] of 3 nM and an Efficacy [3] of 0.48. The Efficacy [4] was 0.56.

For `Cc1csc(-c2cc(-c3ccc(C(C)(C)C)cc3)c3n(c2=O)CCCc2ccncc2-3)n1`, the Ki [1] was > 33 nM and the Ki [2] was > 33 nM.

`Cc1csc(-c2cc(-c3nccn3C)c3n(c2=O)CCCc2ccncc2-3)n1` showed a Ki [5] of 14.3 nM, a Ki [2] of 16.8 nM and an Efficacy [3] of -0.01. The Efficacy [4] was -0.33.

`Cc1csc(-c2cc(-c3ccc[nH]3)c3n(c2=O)CCCc2ccncc2-3)n1` showed a Ki [1] of 7.8 nM, a Ki [2] of 4.2 nM and an Efficacy [3] of 0.41. It also gave an Efficacy [4] of -0.21.

In the case of `Cc1csc(-c2cc(-c3ccncc3)c3n(c2=O)CCCc2ccncc2-3)n1`, the Ki [6] is reported as 65.9 nM, the Ki [7] is reported as 27.9 nM and the Ki [8] is reported as > 33.3 nM. It also gave a bioavailability [9] of 20%, a Ki [1] of 1.3 nM and a bioavailability [10] of 28%. It also gave a Ki [2] of 0.5 nM, an Efficacy [3] of 0.45 and an Efficacy [4] of 0.

`Cc1csc(-c2cc(-c3cccnc3)c3n(c2=O)CCCc2ccncc2-3)n1` showed a Ki [1] of 5.3 nM, a Ki [2] of 2.4 nM and an Efficacy [3] of -0.02. For the same molecule, the Efficacy [4] was -0.16.

For `Cc1csc(-c2cc(-c3ccccc3)c3n(c2=O)CCCc2ccncc2-3)n1`, the Ki [1] was 0.7 nM, the Ki [11] was 0.3 nM and the Ki [2] was 0.4 nM. For the same molecule, the Efficacy [3] was 0.32 and the Efficacy [4] was 0.1.

For `Cc1csc(-c2cc(-c3cncnc3)c3n(c2=O)CCCc2ccncc2-3)n1`, the Ki [1] was 21.1 nM, the Ki [2] was 9 nM and the Efficacy [3] was 0.16. For the same molecule, the Efficacy [4] was -0.03.

Molecule `Cc1csc(-c2cc(-c3ccccc3C)c3n(c2=O)CCCc2ccncc2-3)n1` has a Ki [1] of 1.5 nM, a Ki [2] of 1.2 nM and an Efficacy [3] of 0.36. It also gave an Efficacy [4] of 0.08.

For `Cc1csc(-c2cc(-c3cccnn3)c3n(c2=O)CCCc2ccncc2-3)n1`, the Ki [1] was 26.1 nM, the Ki [2] was 17.3 nM and the Efficacy [3] was -0.44. For the same molecule, the Efficacy [4] was -0.33.

With `Cc1csc(-c2cc(-c3ccc(Cl)cc3)c3n(c2=O)CCCc2ccncc2-3)n1` the Ki [5] was 0.2 nM, the Ki [2] was 0.4 nM and the Efficacy [3] was 0.26. It also gave an Efficacy [4] of 0.17.

From ChEMBL document CHEMBL1148234, “Tricyclic pyridones as functionally selective human GABAA alpha 2/3 receptor-ion channel ligands” (Bioorg Med Chem Lett, 2004)
